T cruzi inh = inhibitors of intracellular T. cruzi growth, primary screen, luminescence, NIH3T3 host cells. AID 1885, 2009. inhibition, % (concentration not given with the values). 300,000 tested, 1.4% active. T. cruzi beta-gal in NIH3T3, 90 h;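 active = mean inhibition across valid replicates above about 55%, limit read from the data; inconclusive = mean below that limit but half or more replicates reach it; inactive = mean below it, under half of replicates reach it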;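 note: signal also drops with host cell toxicity which is not excluded here; higher percent means less beta-gal luminescence so fewer parasites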
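Assay system: NIH/3T3 host cells with β-galactosidase reporter T. cruzi; input: 5,000 host fibroblasts per well; compound: single 50 nL compound addition per well in DMSO; timing: ≥90 h infection period, 3 h prior cell attachment; measured by: GalScreen β-gal luminescence, detergent lysis, 60 min; evaluation: percent inhibition of parasite-derived β-gal signal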
Calb FLC = C. albicans growth inhibition with fluconazole, primary screen, CaCi-2 strain, Alamar Blue fluorescence. AID 1979, 2009. 300,000 tested, 0.57% active. growth inhibition, % (concentration not given with the values). C. albicans CaCi-2 + fluconazole, 48 h;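 active = growth inhibition above about 58% in most replicates, limit read from the data, passing the limit was not always enough; inconclusive = exactly half the replicates above a set limit; inactive = most replicates below a set limit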;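 note: all wells also contain fluconazole at 8 µg/ml as a sub-toxic cotreatment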
Mdm2-MdmX inh = inhibitors of human Mdm2-MdmX association, primary screen, cell-based, luminescence, split luciferase, SaOS-2, uHTS; Protein Mdm4 (Homo sapiens) + E3 ubiquitin-protein ligase Mdm2 (Homo sapiens), …; SaOS-2 split-luciferase Mdm2/MdmX complementation; inhibition, % at 8 µM; 330,000 tested, 3% active;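 active = inhibition of at least 50% at 8 µM in the primary screen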
Target sequence (O15151 whole entry, looked up): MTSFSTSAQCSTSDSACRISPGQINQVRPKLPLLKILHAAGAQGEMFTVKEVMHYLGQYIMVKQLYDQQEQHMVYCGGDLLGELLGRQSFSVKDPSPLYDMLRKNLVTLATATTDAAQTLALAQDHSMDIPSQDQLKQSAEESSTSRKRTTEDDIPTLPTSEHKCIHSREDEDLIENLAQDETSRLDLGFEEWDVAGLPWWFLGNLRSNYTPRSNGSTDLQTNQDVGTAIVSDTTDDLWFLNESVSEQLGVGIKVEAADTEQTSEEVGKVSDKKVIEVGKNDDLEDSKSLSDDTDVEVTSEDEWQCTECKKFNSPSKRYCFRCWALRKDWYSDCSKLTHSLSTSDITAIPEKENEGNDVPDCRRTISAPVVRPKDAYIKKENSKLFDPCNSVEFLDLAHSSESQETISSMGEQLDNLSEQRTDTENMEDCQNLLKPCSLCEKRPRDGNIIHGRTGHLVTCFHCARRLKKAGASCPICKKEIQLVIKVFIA
Target sequence (Q00987 whole entry, looked up): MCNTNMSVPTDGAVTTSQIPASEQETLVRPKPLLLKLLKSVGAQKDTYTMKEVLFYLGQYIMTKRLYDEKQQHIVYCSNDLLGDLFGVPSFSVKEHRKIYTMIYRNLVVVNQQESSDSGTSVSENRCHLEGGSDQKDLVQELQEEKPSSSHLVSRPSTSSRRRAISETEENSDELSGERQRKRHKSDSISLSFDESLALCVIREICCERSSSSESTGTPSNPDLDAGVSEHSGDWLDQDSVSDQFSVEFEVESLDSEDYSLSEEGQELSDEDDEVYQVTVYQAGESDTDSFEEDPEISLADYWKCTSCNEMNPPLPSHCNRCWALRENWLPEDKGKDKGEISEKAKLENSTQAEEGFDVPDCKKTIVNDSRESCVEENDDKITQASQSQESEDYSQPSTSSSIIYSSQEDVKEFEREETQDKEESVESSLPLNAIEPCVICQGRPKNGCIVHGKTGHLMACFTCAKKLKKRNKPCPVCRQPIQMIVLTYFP
Beta apoptosis = inhibitors of cytokine-induced beta cell apoptosis, primary screen, luminescence; INS-1E cytokine-induced death, ATP luminescence, 48 h; percent of positive-control rescue, neutral wells zero; protection from apoptosis, % (concentration not given with the values); 300,000 tested, 0.8% active;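 active = Every replicate reaches about 75%, or at least half do and their mean reaches it too, limit read from the data; inconclusive = At least half of replicates reach the limit but their mean does not; inactive = Under half of replicates reach the limit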;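 note: higher means more ATP so stronger rescue from cytokine killing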
SKKanGAS inh = S. pyogenes SKKanGAS growth inhibitors in kanamycin, primary screen, streptokinase expression inhibitor project, SKKanGAS strain, BacTiter-Glo luminescence. 6 h. inhibition, % at 7.5 µM. 300,000 tested, 1.3% active;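 active = mean replicate score, as percent of positive control median, at least 50; inconclusive = mean below 50 but one replicate at or above 50; inactive = mean and every replicate below 50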;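 note: strain carries kanamycin resistance gene driven by streptokinase promoter and grows in 40 µg/ml kanamycin; loss of luminescence reflects streptokinase promoter inhibition or plain growth inhibition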
CSC inhib = cancer stem cell viability inhibitors, primary screen, luminescence. cancer stem cell-like cells viability. inhibition, % at 7.5 µM. 300,000 tested, 1.1% active; in the data active = inhibition above about 75%; inconclusive = no clear call, values can overlap the other calls; tested in HMLE shEcad cells
Each line names hits and unclear results; the compound was inactive in the other large screens. Compounds with a hit are over-represented: about 5.7% of the library has one in this group of screens.

CC(C)C(=O)Nc1ccc(C(=O)NNC(=S)NC(=O)c2cccs2)cc1	SKKanGAS inh inconclusive
Cc1csc(N2CCCC2c2nc3cc(Cl)c(N4CCCCC4)cc3n2CCCO)n1 (configuration not stated)	none
O=S(=O)(c1ccc(NC(=S)NCCC(c2ccccc2)c2ccccc2)cc1)N1CCOCC1	T cruzi inh 61
O=C(O)CCCC(=O)Nc1ccc(C(=O)NCc2cccnc2)cc1	Beta apoptosis 101.1 (no result: Calb FLC)
Cc1cc(C(=O)NNc2ccc(C)c(C)c2)no1	none (no result: T cruzi inh)
Cc1cccc[n+]1CCCCCCCCCC[n+]1ccccc1C	none
C/C(=N/NC(=O)c1ccncc1)c1ccccc1	none (no result: Beta apoptosis)
Fc1cccc(/C=N/Nc2nc3ccccc3[nH]2)c1	none
COc1cccc(C(=O)NC(=S)N2CCN(c3ccc(C(F)(F)F)cc3[N+](=O)[O-])CC2)c1	SKKanGAS inh 70 (no result: Beta apoptosis)
CC(C)(C)c1cc(CCC(=O)NNC(=S)NC(=O)c2ccccc2)cc(C(C)(C)C)c1O	T cruzi inh 59, Beta apoptosis inconclusive, SKKanGAS inh 97
CC1Sc2ccc(S(=O)(=O)N3CCC(C(=O)Nc4ccc(Cl)cc4)CC3)cc2NC1=O (configuration not stated)	Beta apoptosis 112.6
COc1ccc(/C=N/NC(=O)c2cc(C34CC5CC(CC(C5)C3)C4)[nH]n2)cc1O	CSC inhib 97
CC1=NCCN1S(=O)(=O)c1ccccc1[N+](=O)[O-]	none
Cc1ccc(CN(C(=O)c2ccc(Cl)c([N+](=O)[O-])c2)C2CCS(=O)(=O)C2)o1 (configuration not stated)	none
Cc1ccc(-n2c(SCC(=O)NC3CCS(=O)(=O)C3)nc3ccccc3c2=O)cc1C (configuration not stated)	none
CCCCn1c(N)c(N(CC(C)C)C(=O)C2CCN(C(=O)c3ccc(F)cc3)CC2)c(=O)[nH]c1=O	none
Cc1noc(NC(=O)c2ccc(Cl)c(Cl)c2)c1Cl	Calb FLC 89
O=C(NCCN1C(=O)S/C(=C\c2ccc(Cl)c(Cl)c2)C1=O)c1cnccn1	none
O=C(NCc1ccc(C(F)(F)F)cc1)c1ccc2c(c1)S(=O)(=O)c1ccccc1C2=O	SKKanGAS inh 50.7
N#CC1=C(SCC(=O)c2ccc(Cl)cc2)NC2=C(C(=O)CCC2)C1c1ccco1 (configuration not stated)	CSC inhib 92.8
Cc1cccc(N2CCN(C(=O)c3ccc4nc(N5CCCCC5)sc4c3)CC2)c1C	SKKanGAS inh 50.6, CSC inhib 83.6
Cc1ccc(NC(=O)CN(C)C(=O)c2cc(-c3cccs3)nn2-c2ccccc2)cc1	none (no result: T cruzi inh, Calb FLC, SKKanGAS inh, CSC inhib)
COc1cc(OC)cc(C(=O)NCC(=O)OCC(=O)N2CC(C)CC(C)C2)c1 (configuration not stated)	none
N/C(=N\c1nc2c(c(=O)[nH]1)CCC2)Nc1ccccc1	none
CC1=C/C(=N\NC(=S)NCc2ccccc2)CC1	T cruzi inh 69.3
CCOC(=O)C1=C(N)Oc2cc(O)ccc2C1c1cccc(Cl)c1 (configuration not stated)	CSC inhib 82.0
C=CCNC(=O)/C(C#N)=C\c1cc(Cl)c(O)c(OCC)c1	none (no result: Mdm2-MdmX inh)
CCC(C)c1ccccc1NS(=O)(=O)c1cnn(CC)c1 (configuration not stated)	SKKanGAS inh 53 (no result: Beta apoptosis)
O=C(NN1CC(C(=O)OCc2ccccc2F)CC1=O)c1ccccc1 (configuration not stated)	none
Cc1c(Cl)cccc1NC(=O)CCCn1cnc([N+](=O)[O-])n1	T cruzi inh 56 (no result: Beta apoptosis, CSC inhib)
O=C(Nc1ccc(OCc2ccccc2Cl)cc1)c1cccnc1	Calb FLC 114.2
Cc1cccc(OCCNc2cc(N3CCN(C)CC3)ccc2[N+](=O)[O-])c1	T cruzi inh 67, CSC inhib 80
CCn1c(/C=C/c2c[nH]c3ccccc23)nc2ccccc2c1=O	none
CC(Oc1ccccc1)C(=O)NC1C(=O)N2C1SC(C)(C)C2C(=O)O (configuration not stated)	SKKanGAS inh 106.0
CCC1(c2ccccc2)NC(=O)N(CC(=O)NCCN2C(=O)S/C(=C\c3cccnc3)C2=O)C1=O (configuration not stated)	none
CN1CCN(c2nc(-c3ccccc3)nc(-c3ccccc3)c2C#N)CC1	none
COC(=O)/C(=N\OCc1ccc(C#N)cc1)c1c(C)nn(C)c1C	none
Cn1ccnc1C(=O)c1ccc(S(=O)(=O)N2CCCC2)cc1	none
O=C(NCC1CCCO1)c1cc2n(n1)C(C(F)(F)F)CC(c1ccc(Br)cc1)N2 (configuration not stated)	Calb FLC 93
C/C(=N\NC(=O)c1nnn(-c2nonc2N)c1CN1CCOCC1)c1ccc(CC(C)C)cc1	none
O=C(COc1ccccc1)NC(=S)Nc1ccc2c3c(cccc13)CC2	none
Cc1ccc(CNC(=O)CCNS(=O)(=O)c2cccc3nsnc23)cc1	none
CSc1ccc(S(=O)(=O)NCC(=O)OCC(=O)N2CC(C)CC(C)C2)cc1[N+](=O)[O-] (configuration not stated)	none
CC(C)(C)c1nn(-c2ccccc2)c2[nH]c(=O)c(C=O)cc12	CSC inhib 87.6
COc1ccc(-c2nnc(SCC(=O)Nc3c(Cl)cc(Cl)cc3C(=O)O)o2)cc1	none (no result: T cruzi inh, Calb FLC, SKKanGAS inh)
COc1ccc(-c2nc3cnccn3c2NCc2ccccc2)cc1SC1CCCCC1	SKKanGAS inh 55
O=C(OCC(=O)c1c[nH]c2ccccc12)c1ccc([N+](=O)[O-])s1	T cruzi inh 61
CCOc1ccc2nc(NC(=O)c3cccc(-c4cc5ccccc5oc4=O)c3)sc2c1	Beta apoptosis 81 (no result: Mdm2-MdmX inh)
Cc1ccc(N2CCN(S(=O)(=O)c3ccc(F)c(C)c3)CC2)c(C)c1	none
CCC[C@@H]1C[C@@H](C(=O)NC(C(C)Cl)[C@H]2O[C@H](SC)[C@H](O)[C@@H](O)[C@H]2O)N(C)C1 (some centres not stated)	SKKanGAS inh 106 (no result: Calb FLC)
Cc1ccc(NC(=O)C2CCN(S(=O)(=O)c3ccc(N4CCCC4=O)cc3)CC2)cc1Cl	Beta apoptosis 122.0
CCc1cccc2c(C(=O)COC(=O)c3ccc([N+](=O)[O-])s3)c[nH]c12	T cruzi inh 64, SKKanGAS inh 100
Cc1ccc2cc(C3C(C#N)=C(N)Oc4c3ccc3cccnc43)c(=O)[nH]c2c1 (configuration not stated)	Calb FLC 87, Beta apoptosis 88
Cc1nc(Cl)c(C(=O)NCc2ccccc2)c(C)c1Cl	none
CC(=O)c1ccc(NC(=O)c2onc(C)c2Cl)cc1	none (no result: Beta apoptosis)
C=CCOc1ccccc1CN1CCCC(CCC(=O)N(C)CCc2ccccn2)C1 (configuration not stated)	T cruzi inh 56 (no result: Beta apoptosis)
COc1ccc(-n2ncc3c2CC(C)(C)CC3NC(=O)C2=CC(=O)CC(C)(C)O2)cc1 (configuration not stated)	none
COc1ccc(C2OC(=O)CC2C(=O)NCc2ccccc2Cl)cc1OC (configuration not stated)	none
CN1CCN(CC#Cc2ccccc2)CC1CCO (configuration not stated)	none
Cc1c(C(=O)N2CC3(CC(c4cccc(NC(=O)CC(c5ccccc5)c5ccccc5)c4)=NO3)C[C@@H]2C(N)=O)cc([N+](=O)[O-])cc1[N+](=O)[O-] (some centres not stated)	T cruzi inh 67

Screening data (PubChem)
